From PubChem BioAssay
ARNT-TACC3 inh: disrupts binding between human ARNT and TACC3. AlphaScreen His-ARNT PAS-B/GST-TACC3 binding, luminescence; TACC3 fragment carries E629A point mutation. inhibition, % at 9.99 µM. 390,000 compounds, 0.66% hits. AID 623870;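 active = mean inhibition of replicates at least 50% and at least half of replicates each reaching 50%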;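 also: 0% = complete ARNT plus TACC3 wells and 100% = ARNT alone without TACC3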
miR122 inh: blocks miR-122 activity in Huh7 sensor cells; Huh7 miR-122 Renilla luciferase sensor, 48 h; neutral wells = 0, positive control = 100; activation (reporter increase), % at 12.5 µM; 340,000 compounds, 0.3% hits;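 active = mean replicate activation score at least 90 and every replicate individually at or above 90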;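 also: higher luciferase means less miR-122 activity so hits act as miR-122 inhibitors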
SR-BI DiI-HDL act: SR-BI HDL lipid transfer activation; activation, % at 12.5 µM; CHO ldlA[mSR-BI] cells, DiI-HDL uptake fluorescence, 3 h; 100 = double the neutral-control signal; 320,000 compounds, 0.096% hits;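 active = mean replicate activation of at least 60% and every replicate at or above 60%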;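 also: 0% = median plate neutral-control signal and 100% = twice that signal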
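System: LDL receptor-deficient CHO ldlA cells overexpressing murine SR-BI | Timing: 3 h uptake period with compound, 37 °C | Medium: HEPES-buffered (25 mM, pH 7.4) F12 plus 0.5% BSA | Dosing: Single-point compound dose | Signal: Bottom-read fluorescence, 550/595 nm | Read-out: Retained DiI signal reflecting DiI-HDL uptake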
SR-BI DiI inh: mouse SR-BI HDL lipid transfer inhibition; Q61009; ldlA[mSR-BI] CHO cells, DiI-HDL uptake fluorescence, 3 h; inhibition, % at 12.5 µM; 320,000 compounds, 0.96% hits;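 active = mean replicate inhibition of at least 70% and a set share of replicates each scoring 70 or more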;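 also: 0% = median of neutral control wells and 100% = median of positive control wells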
Target sequence (Q61009 whole entry, looked up): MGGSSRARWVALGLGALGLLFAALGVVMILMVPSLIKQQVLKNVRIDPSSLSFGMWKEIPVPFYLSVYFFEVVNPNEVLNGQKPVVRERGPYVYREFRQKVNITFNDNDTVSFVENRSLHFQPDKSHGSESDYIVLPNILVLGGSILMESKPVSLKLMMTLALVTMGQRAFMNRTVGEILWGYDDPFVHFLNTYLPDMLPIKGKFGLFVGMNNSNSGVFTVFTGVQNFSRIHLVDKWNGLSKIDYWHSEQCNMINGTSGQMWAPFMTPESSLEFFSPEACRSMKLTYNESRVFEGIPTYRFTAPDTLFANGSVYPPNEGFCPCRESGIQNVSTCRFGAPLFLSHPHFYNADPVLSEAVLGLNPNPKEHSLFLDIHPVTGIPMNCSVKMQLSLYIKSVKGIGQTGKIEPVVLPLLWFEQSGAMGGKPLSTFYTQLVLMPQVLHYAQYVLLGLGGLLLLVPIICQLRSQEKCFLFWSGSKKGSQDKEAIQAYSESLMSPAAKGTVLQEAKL
CAL PDZ FP-1: inhibitors of human CAL PDZ peptide binding; 330,000 compounds, 0.02% hits; inhibition, % at 20 µM; purified CAL PDZ, TMR-peptide fluorescence polarization, 1 h;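 active = highest replicate inhibition of at least 40%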;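 also: plate controls were DMSO neutral control wells for no effect and unlabeled competitor peptide control wells for full effect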
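Assay system – tagged CAL PDZ protein CerCALP, purified · Timing – 1 h at RT · Compound – single point, 20 µM · Measured by – fluorescence polarization from S- and P-plane intensities, G-factor corrected · Evaluation – inhibition from polarization loss · Probe or stimulus – TMR reporter peptide T*-PRC34 · Buffer or medium – pH 7.4 phosphate-saline buffer, reducing agent, detergent, IgG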
CAL PDZ FP-2: blocks peptide binding to the human CAL PDZ domain. Q9HD26. purified CAL PDZ, TMR-peptide fluorescence polarization, 1 h. inhibition, % at 24.9 µM. 300,000 compounds, 0.92% hits;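 active = mean inhibition of at least 30% with at least half of replicates also reaching 30%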;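 also: 0% = DMSO neutral control and 100% = excess unlabeled competitor peptide PRC23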
Starred values were filed as active, the others as inactive; [ ] = another dose, or the depositor's remark. Sampled rows, rich in hits. Any-hit rate of the full collection: about 2.1%.

Results for N#CCSc1nc2cc(C(=O)N3CCC(C(N)=O)CC3)ccc2c2nc3ccccc3n12 ?
ARNT-TACC3 inh: 47*; miR122 inh: -11; SR-BI DiI-HDL act: -1; SR-BI DiI inh: 0; CAL PDZ FP-1: -1; CAL PDZ FP-2: -6

What do the screens show for `CC(C)C(NC(=O)C12CC3CC(CC(C3)C1)C2)C(=O)O` (stereo not drawn)?
ARNT-TACC3 inh: -1; miR122 inh: 19; SR-BI DiI-HDL act: 5; SR-BI DiI inh: -5; CAL PDZ FP-1: 0; CAL PDZ FP-2: 2

What do the screens show for `CCc1cccc(NC(=O)Cc2cn(C)c3ccccc23)c1`?
ARNT-TACC3 inh: 4; miR122 inh: 13; SR-BI DiI-HDL act: 24; SR-BI DiI inh: -24; CAL PDZ FP-1: -3; CAL PDZ FP-2: 0

How did Cc1ccc(S(=O)(=O)N(C)C[C@@H]2Oc3ccc(NC(=O)NC(C)C)cc3CC(=O)N([C@@H](C)CO)C[C@@H]2C)cc1 do in these assays?
ARNT-TACC3 inh: 1; miR122 inh: 1[16.7 µM]

How did O=C(COc1ccc(-c2nnco2)cc1)N1CCN(S(=O)(=O)c2ccc3ccccc3c2)CC1 do in these assays?
ARNT-TACC3 inh: -11; miR122 inh: -2; SR-BI DiI-HDL act: 3; SR-BI DiI inh: -3; CAL PDZ FP-1: 1; CAL PDZ FP-2: 42*

Results for COc1ccc(-c2cc(C(=O)Nc3ccccc3O)c3ccccc3n2)cc1OC ?
ARNT-TACC3 inh: -3; miR122 inh: 10; SR-BI DiI-HDL act: -30; SR-BI DiI inh: 30; CAL PDZ FP-1: 0; CAL PDZ FP-2: 2

What do the screens show for `NC(=O)CC(NC(=O)Cc1cccc2ccccc12)c1ccc(NCc2ccccn2)c([N+](=O)[O-])c1` (stereo not drawn)?
ARNT-TACC3 inh: 20; miR122 inh: -4; SR-BI DiI-HDL act: 12; SR-BI DiI inh: -12; CAL PDZ FP-1: 0; CAL PDZ FP-2: 32*

What do the screens show for `COc1ccc(NS(=O)(=O)c2ccc(O)c(NC(=O)c3cc4c(C)nn(-c5ccc(F)cc5)c4s3)c2)cc1`?
ARNT-TACC3 inh: -27; miR122 inh: 3; SR-BI DiI-HDL act: -77; SR-BI DiI inh: 77*; CAL PDZ FP-1: 0; CAL PDZ FP-2: -4

What do the screens show for `COc1cc(/C=C/C(=O)OCC(=O)Nc2ccc(S(=O)(=O)N3CCCC3)cc2)ccc1O`?
SR-BI DiI-HDL act: -82; SR-BI DiI inh: 82*; CAL PDZ FP-1: -2; CAL PDZ FP-2: -2

How did O=C(NCc1ccccc1)c1ccc2ccccc2n1 do in these assays?
ARNT-TACC3 inh: -10; miR122 inh: -2; CAL PDZ FP-1: -1

Results for CCN(CC)CCCNC(=O)c1cc(-c2ccc(Cl)cc2)on1 ?
miR122 inh: 0; SR-BI DiI-HDL act: 14; SR-BI DiI inh: -14; CAL PDZ FP-1: -3

What do the screens show for `CCC(=O)Nc1ccc2c(c1)C(=O)N(C)[C@H]1CC[C@@H](CC(=O)N3CCCCC3)O[C@H]1CO2`?
miR122 inh: -3[16.7 µM]

Results for O=C(NC(Cc1ccccc1)C(=O)O)/C(=C\c1ccc(F)cc1)NC(=O)c1ccco1 (stereo not drawn) ?
ARNT-TACC3 inh: 13; miR122 inh: -5; SR-BI DiI-HDL act: -4; SR-BI DiI inh: 4; CAL PDZ FP-1: 1; CAL PDZ FP-2: -8

How did O=S(=O)(c1cc(C(F)(F)F)ccc1Cl)N1CCN(c2ncnc3ccccc23)CC1 do in these assays?
ARNT-TACC3 inh: -5; SR-BI DiI-HDL act: 3; SR-BI DiI inh: -3; CAL PDZ FP-1: -1; CAL PDZ FP-2: 62*

How did COc1cccc(-c2cnc3c(c2)C(=O)N([C@H](C)CO)C[C@@H](C)[C@H](CN(C)Cc2ccc(C(=O)O)cc2)O3)c1 do in these assays?
ARNT-TACC3 inh: 28; miR122 inh: -2[16.7 µM]

What do the screens show for `CN(C)c1ccc(NC(=O)CC(NCc2ccccn2)C(=O)O)cc1` (stereo not drawn)?
ARNT-TACC3 inh: 77*; miR122 inh: -3; SR-BI DiI-HDL act: 11; SR-BI DiI inh: -11; CAL PDZ FP-1: -2; CAL PDZ FP-2: -1

How did Oc1ccc(Br)cc1-c1cc(-c2ccc(Cl)cc2)n[nH]1 do in these assays?
ARNT-TACC3 inh: -4; miR122 inh: 4; SR-BI DiI-HDL act: -75; SR-BI DiI inh: 75*; CAL PDZ FP-1: -2; CAL PDZ FP-2: -4

How did O=C(N/N=C/c1c(O)ccc2ccccc12)c1ccc(Br)o1 do in these assays?
ARNT-TACC3 inh: 4; miR122 inh: 8; SR-BI DiI-HDL act: -124; SR-BI DiI inh: 124*; CAL PDZ FP-1: -2; CAL PDZ FP-2: -4

How did CC(C)NC(=O)Nc1cccc2c1O[C@@H](CN(C)Cc1ccc(C(=O)O)cc1)[C@H](C)CN([C@H](C)CO)C2=O do in these assays?
ARNT-TACC3 inh: 5; miR122 inh: -3[16.7 µM]

What do the screens show for `CCOC(=O)c1c(NC(C)=O)sc2c(OCCN(CC)CC)c(Br)ccc12`?
ARNT-TACC3 inh: 5; SR-BI DiI-HDL act: -39; SR-BI DiI inh: 39; CAL PDZ FP-1: -3

What do the screens show for `COc1ccc(NC(=O)Nc2ccc3c(c2)C(=O)N([C@@H](C)CO)C[C@@H](C)[C@@H](CN(C)S(C)(=O)=O)OCCCC[C@@H](C)O3)cc1`?
ARNT-TACC3 inh: 29; miR122 inh: 7[16.7 µM]

Results for C[C@@H]1CCCCO[C@H](CN(C)C(=O)c2ccncc2)[C@H](C)CN([C@H](C)CO)C(=O)c2cc(NC(=O)c3ccccc3)ccc2O1 ?
ARNT-TACC3 inh: -14; miR122 inh: -6[16.7 µM]

How did COc1ccc(S(=O)(=O)Nc2cc3c4c(oc3c3ccccc23)CCCC4=O)cc1 do in these assays?
ARNT-TACC3 inh: -3; miR122 inh: 127*; SR-BI DiI-HDL act: -46; SR-BI DiI inh: 46; CAL PDZ FP-1: -3

What do the screens show for `CCOc1ccccc1NC(=O)c1csc(C)c1C`?
ARNT-TACC3 inh: -16; SR-BI DiI-HDL act: -81; SR-BI DiI inh: 81*; CAL PDZ FP-1: -2; CAL PDZ FP-2: -2

How did C[C@@H](NC(=O)C[C@H]1CC[C@@H]2[C@H](COC[C@H](O)CN2C(=O)Nc2cccc(F)c2)O1)c1ccccc1 do in these assays?
ARNT-TACC3 inh: -15; miR122 inh: 3[16.7 µM]

What do the screens show for `CC(C)C(=O)Nc1cc(S(=O)(=O)Nc2cccc(Cl)c2)ccc1Cl`?
ARNT-TACC3 inh: -2; miR122 inh: 256*; SR-BI DiI-HDL act: 4; SR-BI DiI inh: -4; CAL PDZ FP-1: -2; CAL PDZ FP-2: -1

How did O=C1NC(=O)C(CSc2ccccc2)(c2ccccc2)N1 (stereo not drawn) do in these assays?
ARNT-TACC3 inh: -5; miR122 inh: 1; SR-BI DiI-HDL act: 13; SR-BI DiI inh: -13; CAL PDZ FP-1: 0; CAL PDZ FP-2: 42*

Results for CCCCCCC/C=N/Nc1nnc(Cc2ccccc2)c(=O)[nH]1 ?
ARNT-TACC3 inh: -2; SR-BI DiI-HDL act: 9; SR-BI DiI inh: -9; CAL PDZ FP-1: -1; CAL PDZ FP-2: -4

How did CC(=NCCCn1ccnc1)C1=C(O)c2ccccc2C1=O do in these assays?
ARNT-TACC3 inh: 26; SR-BI DiI-HDL act: 61*; SR-BI DiI inh: -61; CAL PDZ FP-1: -3; CAL PDZ FP-2: 0
